Data as given in ChEMBL document CHEMBL1154802, “Antiestrogenic constituents of the Thai medicinal plants Capparis flavicans and Vitex glabrata” (2009).
Activity calls are given as the source filed them. The calls are words filed in the database; no cut-off is given here.

How the values were obtained:
T47D [1] = assay: Antiestrogenic activity in human T47D cells assessed as drug level causing inhibition of 100 pM E2-enhanced cell proliferation to level equivalent to 1 pM E2 after 96 hrs by alamar blue assay; type: functional
Summary of the method: (§1)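 Cells seeded at 1 × 10^4 per well in phenol red-free RPMI with 5% DCC-treated FBS. E2 was added from a 20 nM solution to give 100 pM and preincubated 1 h at 37 °C, 5% CO2. Compounds were then added at 0.1, 1, 10 and 100 µM for 96 h, with serially diluted tamoxifen as positive control. Antagonism was judged from cell populations. iEqE values were obtained by linear regression over four concentrations.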

T47D [2] = assay: Stimulation of human T47D cell proliferation up to 100 uM after 96 hrs by alamar blue assay relative to estradiol; type: functional, cell-based
Summary of the method: (§2)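 Compounds were given alone at 0.1, 1, 10 and 100 µM, and stimulation of proliferation was compared with estradiol at 1–100 pM. Cell proliferation assay as in an earlier report.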

T47D [3] = assay: Antiestrogenic activity in human T47D cells assessed as drug level causing inhibition of 100 pM E2-enhanced cell proliferation to level equivalent to 10 pM E2 after 96 hrs by alamar blue assay; type: functional; summary of the method: as §1
MCF7 [4] = assay: Antiestrogenic activity in human MCF7 cells assessed as drug level causing inhibition of 100 pM E2-enhanced cell proliferation to level equivalent to 1 pM E2 after 96 hrs by alamar blue assay; type: functional; summary of the method: as §1
MCF7 [5] = assay: Antiestrogenic activity in human MCF7 cells assessed as drug level causing inhibition of 100 pM E2-enhanced cell proliferation to level equivalent to 10 pM E2 after 96 hrs by alamar blue assay; type: functional; summary of the method: as §1
T47D [6] = assay: Antiestrogenic activity in human T47D cells assessed as drug level causing inhibition of 100 pM E2-enhanced cell proliferation to level equivalent to 50 pM E2 after 96 hrs by alamar blue assay; type: functional; summary of the method: as §1
MCF7 [7] = assay: Stimulation of human MCF7 cell proliferation up to 100 uM after 96 hrs by alamar blue assay relative to estradiol; type: functional, cell-based; summary of the method: as §2
MCF7 [8] = assay: Antiestrogenic activity in human MCF7 cells assessed as drug level causing inhibition of 100 pM E2-enhanced cell proliferation to level equivalent to 50 pM E2 after 96 hrs by alamar blue assay; type: functional; summary of the method: as §1

| SMILES | Activity (T47D [1]) [µM] | Activity (T47D [2]) | Activity (T47D [3]) [µM] | Activity (MCF7 [4]) [µM] | Activity (MCF7 [5]) [µM] | Activity (T47D [6]) [µM] | Activity (MCF7 [7]) | Activity (MCF7 [8]) [µM] |
| --- | --- | --- | --- | --- | --- | --- | --- | --- |
| OC/C=C/c1ccc2c(c1)O[C@H](c1ccc(O)c(O)c1)[C@@H](CO)O2 [ISOAMERICANOL A] | >100 | inactive | 9 | >100 | 6 | <0.1 | inactive | <0.1 |
| OC[C@@H]1Oc2ccc([C@H]3OC[C@H]4[C@@H]3CO[C@@H]4c3ccc(O)c(O)c3)cc2O[C@H]1c1ccc(O)c(O)c1 [PRINCEPIN] | 6 | inactive | 1 | 7 | 4 | 0.4 | inactive | 0.3 |
| COc1cc([C@H]2OC[C@H]3[C@@H]2CO[C@@H]3c2cc(OC)c(O)c(OC)c2)cc(OC)c1O [SYRINGARESINOL] | 7 | inactive | 1 | 5 | 4 | <0.1 | inactive | 2 |
| Oc1ccc([C@H]2OC[C@H]3[C@@H]2CO[C@@H]3c2ccc(O)c(O)c2)cc1O | 73 | inactive | 26 | 94 | 31 | 0.2 | inactive | 0.2 |
| CC/C(=C(\c1ccccc1)c1ccc(OCCN(C)C)cc1)c1ccccc1 [TAMOXIFEN] | 9 |  | 0.7 | 0.4 | 0.2 | 0.1 |  | 0.1 |
| COc1cc(O)cc(OC)c1O[C@@H]1O[C@H](CO)[C@@H](O)[C@H](O)[C@H]1O [LEONURISIDE] | >100 | inactive | 39 | >100 | <0.1 | 0.4 | inactive | <0.1 |
| C[C@@H](/C=C/[C@]1(O)[C@]2(C)CO[C@@]1(C)CC(=O)C2)O[C@@H]1O[C@H](CO)[C@@H](O)[C@H](O)[C@H]1O [SPIONOSIDE B] | >100 | inactive | 61 | 15 | <0.1 | 0.2 | inactive | <0.1 |
| COc1cc([C@H]2OC[C@H]3[C@@H]2CO[C@@H]3c2cc(OC)c(O[C@@H]3O[C@H](CO)[C@@H](O)[C@H](O)[C@H]3O)c(OC)c2)cc(OC)c1O | >100 | inactive | 19 | <0.1 | <0.1 | <0.1 | inactive | <0.1 |
| COc1cc(O[C@@H]2O[C@H](CO)[C@@H](O)[C@H](O)[C@H]2O)ccc1O [TACHIOSIDE] | >100 | inactive | 10 | >100 | 0.2 | <0.1 | inactive | <0.1 |
| COc1cc([C@H]2Oc3c(OC)cc(/C=C/CO)cc3[C@@H]2CO)ccc1O[C@@H]1O[C@H](CO)[C@@H](O)[C@H](O)[C@H]1O | >100 | inactive | 63 | >100 | >100 | <0.1 | inactive | 0.3 |
